Experimental findings from ChEMBL document CHEMBL1777741, “Design of a potent, soluble glucokinase activator with increased pharmacokinetic half-life” (Bioorg Med Chem Lett, 2011) are described below.

The structures appear in SMILES notation. ≈ marks a conversion by molar mass, not a printed value.

Series [1] deals with T1, Hexokinase-4 (Homo sapiens, UniProt P35557).
T1 sequence (P35557 whole entry): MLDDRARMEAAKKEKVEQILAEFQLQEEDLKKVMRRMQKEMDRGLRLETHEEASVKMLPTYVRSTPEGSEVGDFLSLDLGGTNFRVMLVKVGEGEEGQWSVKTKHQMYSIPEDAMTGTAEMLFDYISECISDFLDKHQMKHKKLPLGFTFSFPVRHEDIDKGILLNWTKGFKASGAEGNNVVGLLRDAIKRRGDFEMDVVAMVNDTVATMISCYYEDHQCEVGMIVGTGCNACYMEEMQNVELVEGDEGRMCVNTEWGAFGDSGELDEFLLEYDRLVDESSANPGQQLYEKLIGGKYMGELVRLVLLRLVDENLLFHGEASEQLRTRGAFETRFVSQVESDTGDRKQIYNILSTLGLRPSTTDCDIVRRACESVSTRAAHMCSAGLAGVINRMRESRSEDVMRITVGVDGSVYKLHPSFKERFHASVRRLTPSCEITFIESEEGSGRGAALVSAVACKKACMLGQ
The series is described as follows: Activation of His-tagged recombinant glucokinase expressed in Escherichia coli using [14C]-glucose substrate by […].

Series [2] is described as follows: in vivo. As to conditions: CR-Han Wistar, rat, iv, 1 mg/kg.
A short description of series [3]: in vitro. As to conditions: rat, plasma.
Series [4] can be described thus: Percentage unbound in dog plasma. The class given is ADME, cell-free, Canis lupus familiaris. The method, boiled down:
(§1)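 Unbound fraction in plasma was measured by equilibrium dialysis and reported as percentage free.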

The nature of series [5]: Percentage unbound in human plasma. The format is ADME, cell-free. The essentials:
as §1

The nature of series [6]: Half life in rat. The class given is ADME, organism-based. As to conditions: in vivo.
Series [7] in a line: Half life in dog. The conditions noted are these: in vivo. The class given is ADME, organism-based, Canis lupus familiaris.
The nature of series [8]: Intrinsic clearance in rat hepatocytes measured per 10^6 cells. The class given is ADME, cell-based, Liver, Hepatocyte.
A short description of series [9]: Intrinsic clearance in dog hepatocytes measured per 10^6 cells. The class given is ADME, cell-based, Canis lupus familiaris, Liver, Hepatocyte.
Series [10] can be described thus: Intrinsic clearance in human hepatocytes measured per 10^6 cells. The format is ADME, cell-based, Liver, Hepatocyte.
Series [11] is described as follows: Solubility of the compound. The class given is physicochemical.
Series [12] in a line: Bioavailability in rat. The class given is ADME, organism-based. As to conditions: in vivo.
A short description of series [13]: Clearance in dog. The conditions noted are these: in vivo. The format is ADME, organism-based, Canis lupus familiaris.
Series [14] is described as follows: Bioavailability in dog. The conditions noted are these: in vivo. The format is ADME, organism-based, Canis lupus familiaris.

With `COC[C@H](C)Oc1cc(Oc2ccc(OC)cc2)cc(C(=O)Nc2ccc(C(=O)O)cn2)c1`, in series [1], the EC50 was 60 nM. The same compound came in with a clearance in [2] of 3.2 mL/min/kg. This compound yielded a fraction unbound in [3] of 0.0069.

Turning to `CC(C)Oc1cc(O[C@@H](C)c2ccccc2)cc(C(=O)Nc2ccc(C(=O)O)cn2)c1`, the concentration for a half-maximal effect (EC50) in [1] was 150 nM. The clearance in [2] was found to be 0.6 mL/min/kg. Also, the fraction unbound in series [3] was determined as 0.0035.

Regarding `COC[C@H](C)Oc1cc(Oc2cccc(F)c2)cc(C(=O)Nc2ccc(C(=O)O)cn2)c1`, the EC50 in [1] was 180 nM. Besides, the clearance in [2] came out at 0.2 mL/min/kg. The same compound had a free fraction (fraction unbound) in series [3] of 0.0021.

In turn, `CC(C)Oc1cc(Oc2ccccc2)cc(C(=O)Nc2ccc(C(=O)O)cn2)c1` yielded a clearance in series [2] of 0.2 mL/min/kg. The unbound share (fraction unbound) in series [3] came out at 0.0021.

Consider `COC[C@H](C)Oc1cc(O[C@@H](C)Cc2ccccc2)cc(C(=O)Nc2ccc(C(=O)O)cn2)c1`, for which the fraction unbound amounted to 0.0146 in series [4], 0.0044 in [5] and 0.004 in [3]. The half-life was 4.5 h in [6] and 1.4 h in series [7]. For the same compound, the intrinsic metabolic clearance (hepatocyte CLint) in [8], in series [9] and in [10] was less than 1 µL/min/1e6 cells in each case. The clearance in [2] turned out to be 1.9 mL/min/kg.

In series [2], `CC(C)Oc1cc(O[C@@H](C)Cc2ccccc2)cc(C(=O)Nc2ccc(C(=O)O)cn2)c1` gave a clearance of 3.3 mL/min/kg. In series [3], this compound showed a fraction unbound of 0.0023.

With `COC[C@H](C)Oc1cc(Oc2ccc(Cl)cc2)cc(C(=O)Nc2ccc(C(=O)O)cn2)c1`, the clearance in series [2] amounted to 0.9 mL/min/kg. This compound also showed a free fraction (fraction unbound) in series [3] of 0.0012.

With `COCC(C)(C)Oc1cc(O[C@@H](C)Cc2ccccc2)cc(C(=O)Nc2ccc(C(=O)O)cn2)c1`, the EC50 in series [1] is more than 10000 nM. Further, the unbound share (fraction unbound) in [3] worked out at 0.0042.

With `COC[C@H](C)Oc1cc(O[C@@H](C)Cc2ccc(F)cc2)cc(C(=O)Nc2ccc(C(=O)O)cn2)c1`, the EC50 in series [1] was 40 nM. Further, the clearance in [2] is 1 mL/min/kg. Also, the free fraction (fraction unbound) in series [3] is 0.0025.

With `COC[C@H](C)Oc1cc(Oc2cc(F)cc(F)c2)cc(C(=O)Nc2ccc(C(=O)O)cn2)c1`, the EC50 in [1] was 90 nM. This compound also displayed a solubility in series [11] of 841 µM (≈ 386 µg/mL). Further, the fraction unbound in series [4] is 0.0159; in series [5], 0.0055; in series [3], 0.0023. The half-life in series [6] is 15.8 h; in [7], 4.9 h. The figures for the bioavailability in series [12] and in [14] were 97% and more than 100%, respectively. The clearance in series [13] was determined as 5.2 mL/min/kg; in series [2], 0.1 mL/min/kg. The intrinsic metabolic clearance (hepatocyte CLint) in series [8], in series [9] and in series [10] was less than 1 µL/min/1e6 cells in each case.

In the case of `COC[C@H](C)Oc1cc(Oc2ccc(S(C)(=O)=O)cc2)cc(C(=O)Nc2ccc(C(=O)O)cn2)c1`, in series [1], the EC50 came out at 60 nM. This compound showed a clearance in [2] of 8.2 mL/min/kg. This compound also came in with a fraction unbound in series [3] of 0.0738.

Take `COC[C@H](C)Oc1cc(OC[C@H](C)c2ccccc2)cc(C(=O)Nc2ccc(C(=O)O)cn2)c1`: the EC50 in series [1] is 70 nM. The same compound displayed a clearance in series [2] of 2.9 mL/min/kg. Besides, the free fraction (fraction unbound) in [3] was 0.0033.

Turning to `COC[C@H](C)Oc1cc(O[C@@H](C)Cc2cc(F)cc(F)c2)cc(C(=O)Nc2ccc(C(=O)O)cn2)c1`, the clearance in series [2] was found to be 1.1 mL/min/kg. The same compound showed a fraction unbound in series [3] of 0.001.

As for `C[C@@H](Cc1ccccc1)Oc1cc(OC2CCOCC2)cc(C(=O)Nc2ccc(C(=O)O)cn2)c1`, the concentration giving a half-maximal response (EC50) in [1] is more than 10000 nM. This compound also registered a free fraction (fraction unbound) in series [3] of 0.0109.

Regarding `COC[C@H](C)Oc1cc(Oc2cccc(N(C)C)c2)cc(C(=O)Nc2ccc(C(=O)O)cn2)c1`, the EC50 in series [1] amounted to 400 nM. Also, in series [3], the fraction unbound was found to be 0.0122.

With `CC(C)Oc1cc(OC2Cc3ccccc3C2)cc(C(=O)Nc2ccc(C(=O)O)cn2)c1`, in [1], the EC50 was 100 nM. Further, the clearance in series [2] was found to be 1.6 mL/min/kg. Also, the free fraction (fraction unbound) in [3] was 0.001.

Regarding `COC[C@H](C)Oc1cc(O[C@@H](C)Cc2ccccc2OC)cc(C(=O)Nc2ccc(C(=O)O)cn2)c1`, the clearance in series [2] is 6.1 mL/min/kg. Further, in series [3], the fraction unbound was determined as 0.0042.

Take `COC[C@H](C)Oc1cc(Oc2ccccc2)cc(C(=O)Nc2ccc(C(=O)O)cn2)c1`: the EC50 in series [1] was found to be 160 nM. In [2], this compound returned a clearance of 0.4 mL/min/kg. The compound further showed a fraction unbound in series [3] of 0.0055.

Consider `COC[C@H](C)Oc1cc(Oc2cccc(Cl)c2)cc(C(=O)Nc2ccc(C(=O)O)cn2)c1`, for which, in series [1], the EC50 stood at 110 nM. For the same compound, the clearance in series [2] worked out at 0.8 mL/min/kg. For the same compound, the fraction unbound in series [3] is 0.0016.

Consider `COC[C@H](C)Oc1cc(O[C@@H](C)Cc2ccc(Cl)o2)cc(C(=O)Nc2ccc(C(=O)O)cn2)c1`, for which the concentration giving a half-maximal response (EC50) in series [1] turned out to be 30 nM. For the same compound, the clearance in series [2] was determined as 1.6 mL/min/kg. Besides, the fraction unbound in series [3] turned out to be 0.0025.

For orientation: EC50 means the concentration that produces a half-maximal response. By clearance is commonly meant the rate of elimination divided by the concentration. What is called fraction unbound is the share of the substance not bound to proteins or other matrix. A low value points to extensive binding. Broadly, the half-life is how long it takes for the measured level to halve. High values mean slow decline, low ones rapid decline. The term hepatocyte CLint denotes the capacity of the preparation to metabolise the compound, expressed as a volume cleared per time. Low values mean slow turnover, high ones rapid turnover. Broadly, the solubility is the dissolved amount per volume that the medium holds. The low end stands for little dissolved substance, the high end for much dissolved substance. By bioavailability is commonly meant the share of a dose that reaches the circulation, judged against a reference dose that is usually intravenous.
